Published values pooled from the literature.
In brackets after ≈: the same amount, converted by molar mass.
Organism: Pichia kudriavzevii

Structure (SMILES) | observed | technique | strain | time | quantity | result
CCCCCCCCCCCCCC(O)CC(O)CO (centres unmarked) | microbial growth | broth dilution | ATCC6258 | – | IC50 | 196 µg/mL (≈ 681 µM)
CN1CCNCC1 | microbial growth | broth dilution | ATCC6258 | 48 h | MIC | > 31.3 µg/mL
CCCCCCCOc1c(OC)cc(NC(C)CCCN)c2nc(C(C)(C)C)cc(C)c12 (centres unmarked) | microbial growth | – | ATCC6258 | – | IC50 | 2.89 µg/mL (≈ 6.51 µM)
CCCCCCCCCCCCN1CCNCC1 | microbial growth | broth dilution | ATCC6258 | 48 h | MIC | 1.95 µg/mL (≈ 7.66 µM)
CCCCOc1c(OC)cc(NC(C)CCCN)c2nc(C(C)(C)C)cc(C)c12 (centres unmarked) | microbial killing | – | ATCC6258 | – | MFC | 10 µg/mL (≈ 24.9 µM)
OC(Cn1cncn1)(Cn1cncn1)c1ccc(F)cc1F | microbial growth | broth dilution | – | 24 h | MIC90 | 256 µg/mL (≈ 836 µM)
C[C@@H]1[C@H](O)[C@@H](C)/C=C/C=C/C=C/C=C/C=C/C=C/C=C/[C@H](O[C@@H]2O[C@H](C)[C@@H](O)[C@H](N)[C@@H]2O)C[C@@H]2O[C@](O)(C[C@@H](O)C[C@@H](O)[C@H](O)CC[C@@H](O)C[C@@H](O)CC(=O)O[C@H]1C)C[C@H](O)[C@H]2C(=O)O | microbial growth | broth dilution | ATCC6258 | – | IC50 | 0.65 µg/mL (≈ 0.703 µM)
C[C@@H]1[C@H](O)[C@@H](C)/C=C/C=C/C=C/C=C/C=C/C=C/C=C/[C@H](O[C@@H]2O[C@H](C)[C@@H](O)[C@H](N)[C@@H]2O)C[C@@H]2O[C@](O)(C[C@@H](O)C[C@@H](O)[C@H](O)CC[C@@H](O)C[C@@H](O)CC(=O)O[C@H]1C)C[C@H](O)[C@H]2C(=O)O | microbial killing | – | ATCC6258 | – | MFC | 1.25 µg/mL (≈ 1.35 µM)
OC(Cn1cncn1)(Cn1cncn1)c1ccc(F)cc1F | microbial growth | – | – | – | MIC90 | 64 µg/mL (≈ 209 µM)
CN1CCN(CC(O)(Cn2cncn2)c2ccc(F)cc2F)CC1 (centres unmarked) | microbial growth | broth dilution | ATCC6258 | 48 h | MIC | 15.6 µg/mL (≈ 46.2 µM)
COc1cc(NC(C)CCCN)c2nc(C(C)(C)C)ccc2c1Oc1ccc(Cl)c(Cl)c1 (centres unmarked) | microbial growth | – | ATCC6258 | – | IC50 | 8.65 µg/mL (≈ 18.2 µM)
Nc1[nH]c(=O)ncc1F | microbial growth | – | – | – | MIC90 | 8 µg/mL (≈ 62 µM)
CC(C)C1=CC2=CC(=O)[C@H]3C(C)(C)CCC[C@]3(C)C2=C(O)C1=O | microbial growth | – | ATCC6258 | – | IC50 | 12 µg/mL (≈ 38.2 µM)
CCCCCOc1c(OC)cc(NC(C)CCCNC(=O)C(N)Cc2cc3ccccc3[nH]2)c2nc(C(C)(C)C)ccc12 (centres unmarked) | microbial growth | – | ATCC6258 | – | IC50 | 4.28 µg/mL (≈ 7.28 µM)
C=CCCCCCCCCCCCC(O)CC(O)CO (centres unmarked) | microbial growth | broth dilution | ATCC6258 | – | IC50 | > 200 µg/mL
CCCCCCCCCCN1CCN(CC(O)(Cn2cncn2)c2ccc(F)cc2F)CC1 (centres unmarked) | microbial growth | broth dilution | ATCC6258 | 48 h | MIC | 1.95 µg/mL (≈ 4.21 µM)
CCCCCOc1c(OC)cc(NC(C)CCCNC(=O)C(N)CC(C)C)c2nc(C(C)(C)C)ccc12 (centres unmarked) | microbial growth | – | ATCC6258 | – | IC50 | 8.73 µg/mL (≈ 17 µM)
CCCCCCCCCCCN1CCN(CC(O)(Cn2cncn2)c2ccc(F)cc2F)CC1 (centres unmarked) | microbial growth | broth dilution | ATCC6258 | 48 h | MIC | 1.95 µg/mL (≈ 4.08 µM)
CCCCCCOc1c(OC)cc(NC(C)CCCN)c2nc(C(C)(C)C)cc(C)c12 (centres unmarked) | microbial growth | – | ATCC6258 | – | IC50 | 3.73 µg/mL (≈ 8.68 µM)
C[C@@H]1[C@H](O)[C@@H](C)/C=C/C=C/C=C/C=C/C=C/C=C/C=C/[C@H](O[C@@H]2O[C@H](C)[C@@H](O)[C@H](N)[C@@H]2O)C[C@@H]2O[C@](O)(C[C@@H](O)C[C@@H](O)[C@H](O)CC[C@@H](O)C[C@@H](O)CC(=O)O[C@H]1C)C[C@H](O)[C@H]2C(=O)O | microbial growth | broth dilution | ATCC6258 | 48 h | MIC | 3.9 µg/mL (≈ 4.22 µM)
CCCCCCOc1c(OC)cc(NC(C)CCCNC(=O)C(N)Cc2cnc[nH]2)c2nc(C(C)(C)C)ccc12 (centres unmarked) | microbial killing | – | ATCC6258 | – | MFC | > 20 µg/mL
CCCCCCCCCCCCN1CCN(CC(O)(Cn2cncn2)c2ccc(F)cc2F)CC1 (centres unmarked) | microbial growth | broth dilution | ATCC6258 | 48 h | MIC | 0.48 µg/mL (≈ 0.976 µM)
CCC(C)n1ncn(-c2ccc(N3CCN(c4ccc(OCC5COC(Cn6cncn6)(c6ccc(Cl)cc6Cl)O5)cc4)CC3)cc2)c1=O (centres unmarked) | microbial growth | – | – | – | MIC90 | 0.5 µg/mL (≈ 0.709 µM)
